How the values were obtained:
[1] = Oral bioavailability in Sprague-Dawley rat at 10 mg/kg; assay type: ADME, organism-based; settings: in vivo
[2] = Plasma protein binding in Sprague-Dawley rat; assay type: ADME, cell-free; settings: read-out: PPB (converted)
[3] = Half life in iv dosed Sprague-Dawley rat; assay type: ADME, organism-based; settings: in vivo
[4] = Clearance in Sprague-Dawley rat; assay type: ADME, organism-based; settings: in vivo
[5] = AUC in Sprague-Dawley rat at 10 mg/kg, po; assay type: ADME, organism-based; set-up: dose 10 mg/kg, route oral; settings: plasma
Outline: (§1)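 Given orally as crystalline sodium salt; plasma AUC determined in Sprague Dawley rats (10 mpk), Cynomolgus monkeys (3 mpk) or Beagle dogs (3 mpk).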

[6] = Half life in iv dosed beagle dog; assay type: ADME, organism-based, Canis lupus familiaris; settings: in vivo
[7] = Clearance in beagle dog; assay type: ADME, organism-based, Canis lupus familiaris; settings: in vivo
[8] = Ratio of drug uptake in liver to plasma of Sprague-Dawley rat at 10 mg/kg, po; assay type: ADME, organism-based; set-up: dose 10 mg/kg, route oral
Outline: (§2)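 Crystalline sodium salt given orally at 10 mg/kg to fasted male Sprague Dawley rats. Liver and brain uptake were measured and reported as the mean tissue-to-plasma ratio.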

[9] = AUC in beagle dog at 3 mg/kg, po; assay type: ADME, organism-based, Canis lupus familiaris; set-up: dose 3 mg/kg, route oral; settings: plasma; outline: as §1
[10] = Half life in iv dosed cynomolgus monkey; assay type: ADME, organism-based, Macaca fascicularis; settings: in vivo
[11] = Oral bioavailability in beagle dog at 3 mg/kg; assay type: ADME, organism-based, Canis lupus familiaris; settings: in vivo
Outline: (§3)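 The compound was given as a crystalline sodium salt. Pharmacokinetics were studied in Sprague Dawley rats, Cynomolgus monkeys and Beagle dogs after oral (PO) and IV dosing. Oral exposure was read as AUC, and the oral dose was 3 mpk in monkeys and dogs. Volume of distribution was taken at steady state.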

[12] = Plasma protein binding in cynomolgus monkey; assay type: ADME, cell-free, Macaca fascicularis; settings: read-out: PPB (converted)
[13] = Volume of distribution at steady state in Sprague-Dawley rat; assay type: ADME, organism-based; settings: in vivo, read-out: Vdss; outline: as §3
[14] = Clearance in cynomolgus monkey; assay type: ADME, organism-based, Macaca fascicularis; settings: in vivo
[15] = Volume of distribution at steady state in cynomolgus monkey; assay type: ADME, organism-based, Macaca fascicularis; settings: in vivo, read-out: Vdss; outline: as §3
[16] = Volume of distribution at steady state in beagle dog; assay type: ADME, organism-based, Canis lupus familiaris; settings: in vivo, read-out: Vdss; outline: as §3
[17] = Ratio of drug uptake in brain to plasma of Sprague-Dawley rat at 10 mg/kg, po; assay type: ADME, organism-based; set-up: dose 10 mg/kg, route oral; settings: read-out: BPR; outline: as §2
[18] = Oral bioavailability in cynomolgus monkey at 3 mg/kg; assay type: ADME, organism-based, Macaca fascicularis; settings: in vivo; outline: as §3
[19] = Plasma protein binding in human; assay type: ADME, cell-free; settings: read-out: PPB (converted)
[20] = AUC in cynomolgus monkey at 3 mg/kg, po; assay type: ADME, organism-based, Macaca fascicularis; set-up: dose 3 mg/kg, route oral; settings: plasma; outline: as §1
[21] = Plasma protein binding in beagle dog; assay type: ADME, cell-free, Canis lupus familiaris; settings: read-out: PPB (converted)
[22] = Irreversible inhibition of HCV1b NS5B delta21 polymerase by radiolabeled nucleotide incorporation assay; set-up: species or system Hepatitis C virus subtype 1b
Hepatitis C virus = assay: Antiviral activity against HCV Con1 in eplicon cells after 3 days by RT-PCR analysis; assay type: functional, organism-based, Hepacivirus hominis; settings: isolate Con1, 72 h
Outline: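 HCV 1b-Con1 replicon cells seeded at 5000 cells/well one day before treatment; inhibitor in DMSO added as 10 serial twofold dilutions in duplicate (final 0.5% DMSO, 5% FBS). Harvested 3 days post dosing; replicon RNA quantified by real-time RT-PCR (Taqman), GAPDH RNA as endogenous control; EC50 calculated.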

Question: With `Cc1cc2c(-c3ccc[nH]c3=O)c(C(=O)[O-])n(Cc3cc4ccccc4nc3Cl)c2cc1F.[Na+]` as the compound, how does the bioavailability [1] read?
Answer: 14%

Question: What about the fraction unbound [2] of the same compound?
Answer: 0.002

Question: And the half-life [3]?
Answer: 7 h

Question: What about the clearance [4] of the same compound?
Answer: 1.5 mL/min/kg

Question: And the AUC [5]?
Answer: 35 µM·h

Question: And the half-life [6]?
Answer: 2 h

Question: And the clearance [7]?
Answer: 13 mL/min/kg

Question: What about the Kp [8] of the same compound?
Answer: 0.4

Question: What about the AUC [9] of the same compound?
Answer: 3.2 µM·h

Question: What about the half-life [10] of the same compound?
Answer: 5 h

Question: And the bioavailability [11]?
Answer: 38%

Question: What about the fraction unbound [12] of the same compound?
Answer: 0.005

Question: And the Vd [13]?
Answer: 0.3 L/kg

Question: What about the clearance [14] of the same compound?
Answer: 3.5 mL/min/kg

Question: What about the Vd [15] of the same compound?
Answer: 1.2 L/kg

Question: What about the Vd [16] of the same compound?
Answer: 1.7 L/kg

Question: What about the Kp [17] of the same compound?
Answer: < 0.01

Question: And the bioavailability [18]?
Answer: 38%

Question: What about the fraction unbound [19] of the same compound?
Answer: 0.003

Question: What about the AUC [20] of the same compound?
Answer: 11.5 µM·h

Question: And the fraction unbound [21]?
Answer: 0.004

Question: For `Cc1cc2c(-c3ccc[nH]c3=O)c(C(=O)O)n(Cc3ccc(Cl)nc3)c2cc1F`, which IC50 [22] is on record?
Answer: 9 nM

Question: What about the EC50 (Hepatitis C virus) of the same compound?
Answer: > 1000 nM

Question: Which IC50 [22] does the source give for `Cc1ccc2nc(Cl)c(Cn3c(C(=O)O)c(-c4ccc[nH]c4=O)c4cc(C)c(F)cc43)cc2c1` here?
Answer: 20 nM

Question: And the EC50 (Hepatitis C virus)?
Answer: 25 nM
